What was measured:
Type in all cases: functional
[1] = Cytotoxicity against human H1299 cells assessed as cell growth at 1 uM after 48 hrs by MTT assay; conditions: NCI-H1299, 48 h, read-out: Activity
Outline: (§1)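 H1299 non-small lung cancer cells were grown in RPMI 1640 with 10% FBS and penicillin/streptomycin at 37 °C in 5% CO2. About 2×10³ cells were seeded per well and held 24 h, then washed with PBS and given fresh medium. Compound, freshly dissolved in DMSO and diluted in complete medium, was added for 48 h. MTT was read at 550 nm after SDS/DMF lysis at 37 °C for 16 h. Values are from three experiments, untreated = 100%, ±SD.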

[2] = tested on: NCI-H460; assay: Cytotoxicity against human NCI-H460 cells assessed as cell growth at 10 uM relative to control; conditions: read-out: Activity
Outline: (§2)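 Single-concentration screen in the NCI 60 human tumour cell line panel covering nine cancer types. Values are the mean growth percentage of compound-treated cells, with untreated control cells set as 100%.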

[3] = tested on: HT-29; assay: Cytotoxicity against human HT-29 cells assessed as cell growth at 10 uM relative to control; conditions: read-out: Activity; outline: as §2
[4] = tested on: NCI/ADR-RES; assay: Cytotoxicity against human NCI/ADR-RES cells assessed as cell growth at 10 uM relative to control; conditions: read-out: Activity; outline: as §2
[5] = tested on: UACC-62; assay: Cytotoxicity against human UACC62 cells assessed as cell growth at 10 uM relative to control; conditions: read-out: Activity
Outline: (§3)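 Run in the NCI 60-cell human tumour panel. Cells were exposed to 10 µM compound, and growth was given as a percentage of untreated control cells set to 100%.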

[6] = tested on: HCT-116; assay: Cytotoxicity against human HCT116 cells assessed as cell growth at 10 uM relative to control; conditions: read-out: Activity; outline: as §2
[7] = tested on: SR; assay: Cytotoxicity against human SR cells assessed as cell growth at 10 uM relative to control; conditions: read-out: Activity; outline: as §3
[8] = tested on: U-251; assay: Cytotoxicity against human U251 cells assessed as cell growth at 10 uM relative to control; conditions: read-out: Activity; outline: as §3
[9] = tested on: MDA-MB-231; assay: Cytotoxicity against human MDA-MB-231 cells assessed as cell growth at 10 uM relative to control; conditions: read-out: Activity; outline: as §2
[10] = tested on: NCI-H226; assay: Cytotoxicity against human NCI-H226 cells assessed as cell growth at 10 uM relative to control; conditions: read-out: Activity; outline: as §2
[11] = tested on: Malme-3M; assay: Cytotoxicity against human MALME-3M cells assessed as cell growth at 10 uM relative to control; conditions: read-out: Activity; outline: as §2
[12] = tested on: NCI-H23; assay: Cytotoxicity against human NCI-H23 cells assessed as cell growth at 10 uM relative to control; conditions: read-out: Activity; outline: as §2
[13] = Cytotoxicity against human H1299 cells assessed as cell growth at 10 uM after 48 hrs by MTT assay; conditions: NCI-H1299, 48 h, read-out: Activity; outline: as §1
[14] = tested on: HL-60(TB); assay: Cytotoxicity against human HL-60(TB) cells assessed as cell growth at 10 uM relative to control; conditions: read-out: Activity
Outline: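 Tested in the NCI 60 human tumour cell line panel, covering nine cancer cell types, at a single concentration. The value is the mean growth percentage of treated cells, with untreated control cells taken as 100%.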

[15] = tested on: DU-145; assay: Cytotoxicity against human DU145 cells assessed as cell growth at 10 uM relative to control; conditions: read-out: Activity; outline: as §2
[16] = tested on: OVCAR-8; assay: Cytotoxicity against human OVCAR8 cells assessed as cell growth at 10 uM relative to control; conditions: read-out: Activity; outline: as §2
[17] = tested on: ACHN; assay: Cytotoxicity against human ACHN cells assessed as cell growth at 10 uM relative to control; conditions: read-out: Activity; outline: as §2
[18] = tested on: SK-MEL-2; assay: Cytotoxicity against human SK-MEL-2 cells assessed as cell growth at 10 uM relative to control; conditions: read-out: Activity; outline: as §2
[19] = Cytotoxicity against human 786-O cells assessed as cell growth at 10 uM relative to control; conditions: 786-0, read-out: Activity; outline: as §2
[20] = tested on: RPMI-8226; assay: Growth inhibition of human RPMI8226 cells at 10 uM relative to control; conditions: read-out: GI; outline: as §3

| Structure (SMILES) | growth at 1 µM [1] [%] | growth at 10 µM [2] [%] | growth at 10 µM [3] [%] | growth at 10 µM [4] [%] | growth at 10 µM [5] [%] | growth at 10 µM [6] [%] | growth at 10 µM [7] [%] | growth at 10 µM [8] [%] | growth at 10 µM [9] [%] | growth at 10 µM [10] [%] | growth at 10 µM [11] [%] | growth at 10 µM [12] [%] | growth at 10 µM [13] [%] | growth at 10 µM [14] [%] | growth at 10 µM [15] [%] | growth at 10 µM [16] [%] | growth at 10 µM [17] [%] | growth at 10 µM [18] [%] | growth at 10 µM [19] [%] | inhibition of growth at 10 µM [20] [%] |
| --- | --- | --- | --- | --- | --- | --- | --- | --- | --- | --- | --- | --- | --- | --- | --- | --- | --- | --- | --- | --- |
| CCN(CC)CC(=O)Nc1cccc2c1C(=O)c1c(NC(=O)CN(CC)CC)cccc1C2=O | 86 | 97.2 | 101 | 101 | 93.5 | 84.2 | 88.5 | 100 | 91.2 | 85.5 | 112 | 97.1 | 78 | 94.7 | 137 | 91.2 | 91.9 | 84 | 86.4 | – |
| COC(=O)CNCC(=O)Nc1cccc2c1C(=O)c1c(NC(=O)CNCC(=O)OC)cccc1C2=O | 84 | 95.1 | 96.3 | 92.9 | 90.3 | 96.4 | – | 93.7 | 90.2 | 84.6 | 102 | 95.2 | 86 | 107 | 107 | 96.3 | 90.7 | 107 | 103 | 31.4 |

Source: ChEMBL document CHEMBL1949585, “Design, synthesis and evaluation of telomerase inhibitory, hTERT repressing, and anti-proliferation activities of symmetrical 1,8-disubstituted amidoanthraquinones” (Eur J Med Chem, 2012)
